The results in this text go back to ChEMBL document CHEMBL1154647, “Synthesis, spectral characterization and biological evaluation of phosphorylated derivatives of galanthamine” (Eur J Med Chem, 2010).

Converted amounts (≈) assume the structure as drawn.

The subject of assay [1] is Bacillus subtilis. As to the kind of experiment: Antibacterial activity against Bacillus subtilis at 1 mg/mL after 18 hrs by disc diffusion assay. The note with it: read-out: IZ. The format is functional. The gist of the method: (§1)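 Bacteria were grown in nutrient broth at 37 °C for 18 h on a rotary shaker at 150 rpm. Compounds were dissolved in DMF. Nutrient agar plates were dried at 35–36 °C for about 30 min, and test strains were spread on the surface. Discs were applied, and plates were inverted and incubated at 37 °C. A DMF blank was run.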

Assay [2] relates to Brain. As to the kind of experiment: Antioxidant activity in Wistar rat brain assessed as superoxide dismutase content. It counts as functional.
Assay [3] relates to Brain. As to the kind of experiment: Antioxidant activity in Wistar rat brain assessed as catalase content. The format is functional.
In assay [4] the test system is Brain. As to the kind of experiment: Antioxidant activity in Wistar rat brain assessed as inhibition of lipid peroxidation. The format is functional, tissue-based.
The test system of assay [5] is Escherichia coli. As to the kind of experiment: Antibacterial activity against Escherichia coli after 18 hrs. It counts as functional.
The test system of assay [6] is Bacillus subtilis. As to the kind of experiment: Antibacterial activity against Bacillus subtilis at 2 mg/mL after 18 hrs by disc diffusion assay. As to conditions: read-out: IZ. It counts as functional. A digest of the protocol:
as §1

Assay [7] deals with Brain. As to the kind of experiment: Antioxidant activity in Wistar rat brain assessed as lipid peroxidation. The format is functional, tissue-based.
Assay [8] has as its system Escherichia coli. As to the kind of experiment: Antibacterial activity against Escherichia coli at 1 mg/mL after 18 hrs by disc diffusion assay. It counts as functional. The note with it: read-out: IZ. A digest of the protocol:
as §1

Assay [9] in a line: Inhibition of superoxide dismutase in Wistar rat brain. It counts as tissue-based.
In assay [10] the test system is Klebsiella pneumoniae. As to the kind of experiment: Antibacterial activity against Klebsiella pneumoniae at 1 mg/mL after 18 hrs by disc diffusion assay. It counts as functional. As to conditions: read-out: IZ. A digest of the protocol:
as §1

The test system of assay [11] is Brain. As to the kind of experiment: Antioxidant activity in Wistar rat brain assessed as glutathione content. It counts as functional. A digest of the protocol:
(§2)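 Wistar rat brain was homogenised 1:40 (w/v) in 0.1 M phosphate buffer, pH 7.4, with 1 mM EDTA. Total glutathione (GSH + GSSG) and reduced GSH were assayed spectrophotometrically from optical density, using net rate against a standard-curve slope and intercept, times a dilution factor. Homogenate protein was measured by the Lowry method.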

The subject of assay [12] is Staphylococcus aureus. As to the kind of experiment: Antibacterial activity against Staphylococcus aureus at 1 mg/mL after 18 hrs by disc diffusion assay. It counts as functional. As to conditions: read-out: IZ. The gist of the method: as §1
Assay [13] concerns Bacillus subtilis. As to the kind of experiment: Antibacterial activity against Bacillus subtilis after 18 hrs. It counts as functional.
The target in another assay is T1, Catalase (Rattus norvegicus, UniProt P04762).
T1 sequence (P04762 whole entry): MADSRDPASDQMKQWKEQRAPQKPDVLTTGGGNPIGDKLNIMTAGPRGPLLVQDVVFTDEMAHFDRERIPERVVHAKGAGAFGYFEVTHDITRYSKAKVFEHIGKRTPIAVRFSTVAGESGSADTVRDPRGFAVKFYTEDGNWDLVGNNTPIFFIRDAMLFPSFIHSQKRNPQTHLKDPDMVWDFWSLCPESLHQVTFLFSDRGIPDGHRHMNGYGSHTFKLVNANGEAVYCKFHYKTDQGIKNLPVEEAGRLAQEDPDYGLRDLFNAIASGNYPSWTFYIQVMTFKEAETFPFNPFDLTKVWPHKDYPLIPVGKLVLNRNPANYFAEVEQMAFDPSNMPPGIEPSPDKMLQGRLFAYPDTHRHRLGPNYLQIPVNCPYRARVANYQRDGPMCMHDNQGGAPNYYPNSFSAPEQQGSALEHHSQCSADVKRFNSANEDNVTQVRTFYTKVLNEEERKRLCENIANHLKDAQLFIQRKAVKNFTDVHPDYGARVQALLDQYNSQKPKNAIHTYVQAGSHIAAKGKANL
As to the kind of experiment: Inhibition of catalase in Wistar rat brain.

For assay [14], the system named is Escherichia coli. As to the kind of experiment: Antibacterial activity against Escherichia coli at 2 mg/mL after 18 hrs by disc diffusion assay. The format is functional. As to conditions: read-out: IZ. A digest of the protocol:
as §1

For assay [15], the system named is Brain. As to the kind of experiment: Antioxidant activity in Wistar rat brain assessed as reduction in glutathione content. It counts as functional, tissue-based. A digest of the protocol: as §2
Assay [16] deals with Staphylococcus aureus. As to the kind of experiment: Antibacterial activity against Staphylococcus aureus at 2 mg/mL after 18 hrs by disc diffusion assay. The note with it: read-out: IZ. It counts as functional. The gist of the method: as §1
Assay [17] has as its system Staphylococcus aureus. As to the kind of experiment: Antibacterial activity against Staphylococcus aureus after 18 hrs. The format is functional.
For assay [18], the system named is Klebsiella pneumoniae. As to the kind of experiment: Antibacterial activity against Klebsiella pneumoniae at 2 mg/mL after 18 hrs by disc diffusion assay. The format is functional. The note with it: read-out: IZ. A digest of the protocol: as §1
In assay [19] the test system is Klebsiella pneumoniae. As to the kind of experiment: Antibacterial activity against Klebsiella pneumoniae after 18 hrs. It counts as functional.

For the molecule `COc1ccc2c3c1O[C@H]1C[C@@H](OP(=O)(NCCO)N(CCCl)CCCl)C=C[C@@]31CCN(C)C2` (stereo not given in full), the zone of inhibition at 1000 µg/mL was 2.22 mm with Bacillus subtilis [1], 1.32 mm in the assay on Escherichia coli [8], 1.47 mm in the assay on Klebsiella pneumoniae [10] and 1.47 mm in the assay with Staphylococcus aureus [12]. The Activity in the assay with Brain [2] worked out at 29.86 µg/mL; in the assay on Brain [3], 287.59 µg/mL; in the assay on Brain [7], 72.3 µg/mL; in the assay on Brain [11], 4.73 µg/mL. Moreover, the EC50 in the assay with Brain [4] is 1.42 mg/L (≈ 2.66 µM); in assay [9], 1.28 mg/L (≈ 2.4 µM); on Catalase it was 1.52 mg/L (≈ 2.84 µM); with Brain [15] it was 1.03 mg/L (≈ 1.93 µM). Further, the MIC against Escherichia coli [5] is 0.35 mg/L (≈ 0.655 µM); against Bacillus subtilis [13] it was 0.11 mg/L (≈ 0.206 µM); against Staphylococcus aureus [17], 0.29 mg/L (≈ 0.543 µM); with Klebsiella pneumoniae [19], 0.15 mg/L (≈ 0.281 µM). Besides, the zone of inhibition at 2000 µg/mL was found to be 3.46 mm with Bacillus subtilis [6], 3.86 mm in the assay with Escherichia coli [14], 4.78 mm in the assay on Staphylococcus aureus [16] and 4.45 mm in the assay on Klebsiella pneumoniae [18].
As for `COc1ccc2c3c1O[C@H]1C[C@@H](OP(=O)(SCCO)N(CCCl)CCCl)C=C[C@@]31CCN(C)C2` (stereo not given in full), the zone of inhibition at 1000 µg/mL with Bacillus subtilis [1] worked out at 1.72 mm; in the assay with Escherichia coli [8], 1.14 mm; in the assay with Klebsiella pneumoniae [10], 2.08 mm; with Staphylococcus aureus [12] it was 1.53 mm. Moreover, the Activity is 29.55 µg/mL with Brain [2], 285.32 µg/mL in the assay on Brain [3], 71.2 µg/mL in the assay on Brain [7] and 4.92 µg/mL in the assay with Brain [11]. Moreover, the EC50 turned out to be 1.33 mg/L (≈ 2.41 µM) in the assay on Brain [4], 1.62 mg/L (≈ 2.94 µM) in assay [9], 1.67 mg/L (≈ 3.03 µM) at Catalase and 1.11 mg/L (≈ 2.01 µM) with Brain [15]. Also, the MIC was determined as 0.26 mg/L (≈ 0.471 µM) in the assay with Escherichia coli [5], 0.13 mg/L (≈ 0.236 µM) in the assay on Bacillus subtilis [13], 0.21 mg/L (≈ 0.381 µM) in the assay with Staphylococcus aureus [17] and 0.59 mg/L (≈ 1.07 µM) against Klebsiella pneumoniae [19]. Besides, the zone of inhibition at 2000 µg/mL was 3.01 mm in the assay with Bacillus subtilis [6], 2.21 mm with Escherichia coli [14], 3.09 mm in the assay on Staphylococcus aureus [16] and 6.46 mm in the assay with Klebsiella pneumoniae [18].
For the molecule `COc1ccc2c3c1O[C@H]1C[C@@H](OP(=O)(OP(=O)(O)O)N(CCCl)CCCl)C=C[C@@]31CCN(C)C2` (stereo not given in full), the zone of inhibition at 1000 µg/mL turned out to be 2.09 mm with Bacillus subtilis [1], 1.26 mm with Escherichia coli [8], 1.39 mm in the assay on Klebsiella pneumoniae [10] and 1.72 mm in the assay on Staphylococcus aureus [12]. For the same molecule, the Activity with Brain [2] is 28.14 µg/mL; in the assay with Brain [3] it was 278.33 µg/mL; in the assay with Brain [7], 74.9 µg/mL; in the assay on Brain [11] it was 4.72 µg/mL. Besides, the EC50 in the assay on Brain [4] stood at 1.98 mg/L (≈ 3.47 µM); in assay [9] it was 1.26 mg/L (≈ 2.21 µM); on Catalase, 2.18 mg/L (≈ 3.82 µM); with Brain [15], 2.68 mg/L (≈ 4.69 µM). In addition, the minimal inhibitory concentration (MIC) came to 0.42 mg/L (≈ 0.735 µM) against Escherichia coli [5], 0.16 mg/L (≈ 0.28 µM) with Bacillus subtilis [13], 0.38 mg/L (≈ 0.665 µM) in the assay with Staphylococcus aureus [17] and 0.48 mg/L (≈ 0.84 µM) in the assay with Klebsiella pneumoniae [19]. Besides, the zone of inhibition at 2000 µg/mL with Bacillus subtilis [6] turned out to be 4.49 mm; in the assay on Escherichia coli [14], 4.08 mm; in the assay on Staphylococcus aureus [16] it was 4.65 mm; with Klebsiella pneumoniae [18], 3.68 mm.
For the molecule `COc1ccc2c3c1O[C@H]1C[C@@H](OP(=O)(OCCO)Oc4ccc([N+](=O)[O-])cc4)C=C[C@@]31CCN(C)C2` (stereo not given in full), the zone of inhibition at 1000 µg/mL in the assay on Bacillus subtilis [1] was found to be 2.61 mm; in the assay on Escherichia coli [8], 1.53 mm; in the assay with Klebsiella pneumoniae [10], 2.69 mm; in the assay on Staphylococcus aureus [12], 1.9 mm. For the same molecule, the Activity was 29.41 µg/mL in the assay on Brain [2], 286.43 µg/mL in the assay with Brain [3], 72.1 µg/mL with Brain [7] and 5.21 µg/mL in the assay on Brain [11]. The EC50 with Brain [4] came out at 3.17 mg/L (≈ 5.95 µM); in assay [9], 3.28 mg/L (≈ 6.16 µM); at Catalase it was 3.28 mg/L (≈ 6.16 µM); in the assay with Brain [15] it was 2.82 mg/L (≈ 5.3 µM). The MIC in the assay with Escherichia coli [5] came out at 0.67 mg/L (≈ 1.26 µM); against Bacillus subtilis [13], 0.25 mg/L (≈ 0.469 µM); in the assay on Staphylococcus aureus [17] it was 1.09 mg/L (≈ 2.05 µM); against Klebsiella pneumoniae [19] it was 0.39 mg/L (≈ 0.732 µM). In addition, the zone of inhibition at 2000 µg/mL in the assay on Bacillus subtilis [6] is 3.71 mm; with Escherichia coli [14] it was 5.01 mm; with Staphylococcus aureus [16], 4.27 mm; in the assay on Klebsiella pneumoniae [18] it was 4.96 mm.
For `COc1ccc2c3c1O[C@H]1C[C@@H](O)C=C[C@@]31CCN(C)C2` [GALANTAMINE], the zone of inhibition at 1000 µg/mL was 1.65 mm in the assay with Bacillus subtilis [1], 1.47 mm in the assay with Escherichia coli [8], 1.83 mm in the assay with Klebsiella pneumoniae [10] and 1.39 mm in the assay on Staphylococcus aureus [12]. In addition, the Activity in the assay on Brain [2] was 29.37 µg/mL; in the assay on Brain [3], 283.44 µg/mL; in the assay with Brain [7] it was 70.7 µg/mL; in the assay with Brain [11] it was 4.69 µg/mL. Moreover, the EC50 amounted to 4.93 mg/L (≈ 17.2 µM) in the assay with Brain [4], 3.84 mg/L (≈ 13.4 µM) in assay [9], 5.06 mg/L (≈ 17.6 µM) on Catalase and 4.21 mg/L (≈ 14.7 µM) in the assay on Brain [15]. Besides, the MIC against Escherichia coli [5] turned out to be 0.7 mg/L (≈ 2.44 µM); against Bacillus subtilis [13], 0.18 mg/L (≈ 0.626 µM); with Staphylococcus aureus [17], 1 mg/L (≈ 3.48 µM); against Klebsiella pneumoniae [19], 0.62 mg/L (≈ 2.16 µM). In addition, the zone of inhibition at 2000 µg/mL is 2.25 mm with Bacillus subtilis [6], 2.02 mm in the assay with Escherichia coli [14], 2.66 mm in the assay on Staphylococcus aureus [16] and 2.21 mm in the assay on Klebsiella pneumoniae [18].
